{"source": "the RNAGym collection of RNA variant scans (doi:10.1002/anie.201605470)", "parents": {"B1": {"name": "Osa-1-4 twister ribozyme (parent)", "chain": "CCGCCUAACACUGCCAAUGCCGGUCCCAAGCCCGGAUAAAAGUGGAGGGGGCGG"}}, "data": [{"variants_of": "B1", "experiment": "self-cleavage, relative activity (ratio to wild type); higher = more cleavage; co-transcriptional", "procedure,_shortened": "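Relative activity is the fraction cleaved divided by that of the wild-type ribozyme. The library came from a DNA template for a 54-nucleotide Oryza sativa twister ribozyme, doped at the 48 positions downstream of the cleavage site with 97 % wild-type base and 1 % of each other base. After 2 h of in vitro transcription at 37 °C with co-transcriptional self-cleavage, the RNA was reverse-transcribed with a template-switching oligonucleotide, amplified by PCR and deep-sequenced, and reads with or without upstream sequence gave the cleavage status.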", "values": [{"variant": "CCGCCUAACACUGCCAAUGCCGUUCCAAAGCCCGGAUAAAAGUGGAGGGGGCGG", "note": "[C27A G23U]", "self-cleavage": 0.04}, {"variant": "CCGCCUAACACUGCCAAUGCCGGUCCAAAGCCCGGAUAAAAUUGGAGGGGGCGG", "note": "[C27A G42U]", "self-cleavage": 0.05}, {"variant": "CCGCCUAACACUGCCAAUGCCGGUCCAAAGCCCGGAUAAAAAUGGAGGGGGCGG", "note": "[C27A G42A]", "self-cleavage": 0.08}, {"variant": "CCGCCUAACACUGCCAAUGCCGGUCCAAAGCCCGGAUAAAACUGGAGGGGGCGG", "note": "[C27A G42C]", "self-cleavage": 0.06}, {"variant": "CCGCCUAACACUCCCAAUGCCGGUCCAAAGCCCGGAUAAAAGUGGAGGGGGCGG", "note": "[C27A G13C]", "self-cleavage": 0.01}, {"variant": "CCGCCUAACACUUCCAAUGCCGGUCCAAAGCCCGGAUAAAAGUGGAGGGGGCGG", "note": "[C27A G13U]", "self-cleavage": 0.02}, {"variant": "CCGCCUAACACUACCAAUGCCGGUCCAAAGCCCGGAUAAAAGUGGAGGGGGCGG", "note": "[C27A G13A]", "self-cleavage": 0.03}, {"variant": "CCGCCUAACACUGCCAAUGCCGGUCCAAAGCCCGGAUAAAAGUGGAAGGGGCGG", "note": "[C27A G47A]", "self-cleavage": 0.24}, {"variant": "CCGCCUAACACUGCCAAUGCCGGUCCAAAGCCCGGAUAAAAGUGGACGGGGCGG", "note": "[C27A G47C]", "self-cleavage": 0.36}, {"variant": "CCGCCUAACACUGCCAAUGCCGGUCCAAAGCCCGGAUAAAAGUGGAUGGGGCGG", "note": "[C27A G47U]", "self-cleavage": 0.83}, {"variant": "CCGCCUAACACUGCCAAUGCCGGUCCAAAGCCCGAAUAAAAGUGGAGGGGGCGG", "note": "[C27A G35A]", "self-cleavage": 0.39}, {"variant": "CCGCCUAACACUGCCAAUGCCGGUCCAAAGCCCGCAUAAAAGUGGAGGGGGCGG", "note": "[C27A G35C]", "self-cleavage": 0.07}, {"variant": "CCGCCUAACACUGCCAAUGCCGGUCCAAAGCCCGUAUAAAAGUGGAGGGGGCGG", "note": "[C27A G35U]", "self-cleavage": 0.16}, {"variant": "CCGCCUAACACUGCCAAUGCCGGUCUCAAGCCCGGAUAAAAGUGGAGGGGGCGA", "note": "[C26U G54A]", "self-cleavage": 0.38}, {"variant": "CCGCCUAACACUGCCAAUGCCGGUCUCAAGCCCGGAUAAAAGUGGAGGGGGCGU", "note": "[C26U G54U]", "self-cleavage": 0.62}, {"variant": "CCGCCUAACACUGCCAAUGCCGGUCUCAAGCCCGGAUAAAAGUGGAGGGGGCGC", "note": "[C26U G54C]", "self-cleavage": 0.3}, {"variant": "CCGCCUAACACUGCCAAUGCCGGUCCAAAGACCGGAUAAAAGUGGAGGGGGCGG", "note": "[C27A C31A]", "self-cleavage": 0.06}, {"variant": "CCGCCUAACACUGCCAAUGCCGGUCCAAAGUCCGGAUAAAAGUGGAGGGGGCGG", "note": "[C27A C31U]", "self-cleavage": 0.09}, {"variant": "CCGCCUAACACUGCCAAUGCCGGUCCAAAGGCCGGAUAAAAGUGGAGGGGGCGG", "note": "[C27A C31G]", "self-cleavage": 0.04}, {"variant": "CCGCCUAACACUGCCAAUGCCGGUCCAAAGCCCGGAUAAAAGUGGAGGGGGCGU", "note": "[C27A G54U]", "self-cleavage": 0.35}, {"variant": "CCGCCUAACACUGCCAAUGCCGGUCCAAAGCCCGGAUAAAAGUGGAGGGGGCGA", "note": "[C27A G54A]", "self-cleavage": 0.12}, {"variant": "CCGCCUAACACUGCCAAUGCCGGUCCAAAGCCCGGAUAAAAGUGGAGGGGGCGC", "note": "[C27A G54C]", "self-cleavage": 0.11}, {"variant": "CCGCCUAACACUGCCAAUGCCGGUCCAAAGCCCGGAUAAAAGUGGAGGGGCCGG", "note": "[C27A G51C]", "self-cleavage": 0.05}, {"variant": "CCGCCUAACACUGCCAAUGCCGGUCCAAAGCCCGGAUAAAAGUGGAGGGGACGG", "note": "[C27A G51A]", "self-cleavage": 0.1}, {"variant": "CCGCCUAACACUGCCAAUGCCGGUCCAAAGCCCGGAUAAAAGUGGAGGGGUCGG", "note": "[C27A G51U]", "self-cleavage": 0.05}, {"variant": "CCGCCUAACACUGCCAAUGCCGGUCUCAAGCCCGGAUAAAAGAGGAGGGGGCGG", "note": "[C26U U43A]", "self-cleavage": 0.32}, {"variant": "CCGCCUAACACUGCCAAUGCCGGUCUCAAGCCCGGAUAAAAGGGGAGGGGGCGG", "note": "[C26U U43G]", "self-cleavage": 0.15}, {"variant": "CCGCCUAACACUGCCAAUGCCGGUCUCAAGCCCGGAUAAAAGCGGAGGGGGCGG", "note": "[C26U U43C]", "self-cleavage": 0.14}, {"variant": "CCGCCUAACACUGCCAAUGCCGGUCCAAAGCCCGGAUAAAAGUGCAGGGGGCGG", "note": "[C27A G45C]", "self-cleavage": 0.03}, {"variant": "CCGCCUAACACUGCCAAUGCCGGUCCAAAGCCCGGAUAAAAGUGAAGGGGGCGG", "note": "[C27A G45A]", "self-cleavage": 0.06}, {"variant": "CCGCCUAACACUGCCAAUGCCGGUCCAAAGCCCGGAUAAAAGUGUAGGGGGCGG", "note": "[C27A G45U]", "self-cleavage": 0.07}, {"variant": "CCGCCUAACACAGCCAAUGCCGGUCCAAAGCCCGGAUAAAAGUGGAGGGGGCGG", "note": "[C27A U12A]", "self-cleavage": 0.07}, {"variant": "CCGCCUAACACCGCCAAUGCCGGUCCAAAGCCCGGAUAAAAGUGGAGGGGGCGG", "note": "[C27A U12C]", "self-cleavage": 0.06}, {"variant": "CCGCCUAACACGGCCAAUGCCGGUCCAAAGCCCGGAUAAAAGUGGAGGGGGCGG", "note": "[C27A U12G]", "self-cleavage": 0.11}, {"variant": "CCGCCUAACACUGCCAAUGCCGGUCCAAACCCCGGAUAAAAGUGGAGGGGGCGG", "note": "[C27A G30C]", "self-cleavage": 0.03}, {"variant": "CCGCCUAACACUGCCAAUGCCGGUCCAAAACCCGGAUAAAAGUGGAGGGGGCGG", "note": "[C27A G30A]", "self-cleavage": 0.02}, {"variant": "CCGCCUAACACUGCCAAUGCCGGUCCAAAUCCCGGAUAAAAGUGGAGGGGGCGG", "note": "[C27A G30U]", "self-cleavage": 0.03}, {"variant": "CCGCCUAACACUGCCAAUGCCGGUCCAAAGCCCAGAUAAAAGUGGAGGGGGCGG", "note": "[C27A G34A]", "self-cleavage": 0.18}, {"variant": "CCGCCUAACACUGCCAAUGCCGGUCCAAAGCCCCGAUAAAAGUGGAGGGGGCGG", "note": "[C27A G34C]", "self-cleavage": 0.09}, {"variant": "CCGCCUAACACUGCCAAUGCCGGUCCAAAGCCCUGAUAAAAGUGGAGGGGGCGG", "note": "[C27A G34U]", "self-cleavage": 0.17}, {"variant": "CCGCCUAACACAGCCAAUGCCGGUCUCAAGCCCGGAUAAAAGUGGAGGGGGCGG", "note": "[C26U U12A]", "self-cleavage": 0.2}, {"variant": "CCGCCUAACACGGCCAAUGCCGGUCUCAAGCCCGGAUAAAAGUGGAGGGGGCGG", "note": "[C26U U12G]", "self-cleavage": 0.23}, {"variant": "CCGCCUAACACCGCCAAUGCCGGUCUCAAGCCCGGAUAAAAGUGGAGGGGGCGG", "note": "[C26U U12C]", "self-cleavage": 0.09}, {"variant": "CCGCCUAACACUGCCAAUGCCGGUCCAAAGCGCGGAUAAAAGUGGAGGGGGCGG", "note": "[C27A C32G]", "self-cleavage": 0.06}, {"variant": "CCGCCUAACACUGCCAAUGCCGGUCCAAAGCACGGAUAAAAGUGGAGGGGGCGG", "note": "[C27A C32A]", "self-cleavage": 0.09}, {"variant": "CCGCCUAACACUGCCAAUGCCGGUCCAAAGCUCGGAUAAAAGUGGAGGGGGCGG", "note": "[C27A C32U]", "self-cleavage": 0.06}, {"variant": "CCGCCUAACACUGCCAAUUCCGGUCCAAAGCCCGGAUAAAAGUGGAGGGGGCGG", "note": "[C27A G19U]", "self-cleavage": 0.04}, {"variant": "CCGCCUAACACUGCCAAUACCGGUCCAAAGCCCGGAUAAAAGUGGAGGGGGCGG", "note": "[C27A G19A]", "self-cleavage": 0.09}, {"variant": "CCGCCUAACACUGCCAAUCCCGGUCCAAAGCCCGGAUAAAAGUGGAGGGGGCGG", "note": "[C27A G19C]", "self-cleavage": 0.03}]}]}
